Screens deposited in PubChem by The Scripps Research Institute Molecular Screening Center.
An excerpt weighted towards active compounds, which were near 0.58% of everything screened.
OXTR agonist – agonists of human oxytocin receptor. CHO-OTR cells, Fluo-8 calcium fluorescence; normalized: DMSO 0%, oxytocin 100%. activation, % at 3 µM. 0.32% of 320,000 active;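 active = activation above the mean of all tested compounds plus 3 SD, cutoff set per screening run, cut at about 20% in these data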;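 note: peak over basal fluorescence ratio from a 100 s FLIPR kinetic read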
TRPML3 agonist – agonists of human TRPML3 channel; activation, % at 3 µM; HEK293 TRPML3-YFP, Fluo-8 calcium fluorescence; 100% = the carbachol control signal; 0.29% of 220,000 active;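 active = activation above its plate's cutoff, the mean activation of the plate's test wells plus 3 SD, cut at about 12% in these data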;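 note: 0% = DMSO only wells and 100% = carbachol wells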
Target sequence (Q8TDD5 whole entry, looked up): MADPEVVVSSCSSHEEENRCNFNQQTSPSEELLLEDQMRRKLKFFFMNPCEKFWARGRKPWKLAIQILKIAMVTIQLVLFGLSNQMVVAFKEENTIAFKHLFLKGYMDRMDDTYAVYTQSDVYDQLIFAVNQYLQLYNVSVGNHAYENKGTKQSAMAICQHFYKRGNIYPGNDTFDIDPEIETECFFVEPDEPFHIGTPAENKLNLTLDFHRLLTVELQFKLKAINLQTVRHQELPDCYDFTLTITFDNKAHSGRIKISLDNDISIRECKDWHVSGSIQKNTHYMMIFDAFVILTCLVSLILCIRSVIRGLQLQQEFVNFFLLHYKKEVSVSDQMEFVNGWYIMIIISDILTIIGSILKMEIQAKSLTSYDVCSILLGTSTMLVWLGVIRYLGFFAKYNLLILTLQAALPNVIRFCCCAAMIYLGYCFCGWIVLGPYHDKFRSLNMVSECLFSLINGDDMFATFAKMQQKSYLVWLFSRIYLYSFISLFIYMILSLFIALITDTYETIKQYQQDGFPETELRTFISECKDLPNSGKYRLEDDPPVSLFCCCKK
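Test system – HEK293 line with stable expression of human TRPML3-YFP channel · Control set – carbachol 87 µM final as high control (100%), DMSO as low control (0%) · Signal – Fluo-8 calcium dye fluorescence, ex 470-495, em 515-575 nm · Incubation – 1-h 37 °C dye load, 5-s basal, 120-s post-compound reads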
OXTR potentiate – potentiators of human oxytocin receptor; P30559; CHO-OTR cells, Fluo-8 calcium fluorescence, potentiator mode; 0% = oxytocin EC15, 100% = EC100; activation, % at 3 µM; 0.061% of 320,000 active;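 active = activation above that plate's cutoff, the mean activation of tested compounds plus 3 SD, cut at about 6.6% in these data, passing the limit was not always enough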;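 note: 100% uses oxytocin at 75 nM as the full agonist control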
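Material: CHO-OTR cells, human receptor; compound dosing: single dose, 3.0 µM nominal final compound concentration; schedule: 6 min compound pre-incubation at room temperature, 100 s kinetic read; measured by: kinetic Fluo-8 calcium fluorescence; read-out basis: % activation vs EC15 and EC100 oxytocin; controls: EC15 oxytocin alone as 0%, 75 nM oxytocin as 100%; replicates: singlicate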
V1aR counter – activates human V1a receptor in oxytocin agonist counter-screen | AID 2797 | P37288 | activation, % at 3 µM | 0.25% of 320,000 active | CHO-V1R cells, Fluo-8 calcium fluorescence, agonist mode; 0% DMSO, 100% 3 nM vasopressin;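 active = activation above the mean activation of all tested compounds plus 3 SD, per screening run, cut at about 20% in these data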;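 note: signal is peak over basal fluorescence ratio across a 100 second FLIPR read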
TRPN1 ag – activates the zebrafish TRPN1 channel. activation, % at 3 µM. 0.18% of 220,000 active. HEK293 zebrafish TRPN1-YFP, Fluo-8 calcium fluorescence; 100% = response to 87 µM carbachol. AID 1424;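 active = activation above its plate's cutoff, the mean activation of test wells on that plate plus 3 SD, cut at about 19% in these data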;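 note: 0% = DMSO alone and 100% = 87 µM carbachol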
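Assay system: Zebrafish TRPN1-YFP in HEK293 cells | Incubation: Dye loading 1 h at 37 °C, then 30 min room temperature | Measured by: Kinetic Fluo-8 fluorescence, ex 470-495, em 515-575 nm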
V1aR agonist cf – confirmation of human vasopressin V1a receptor agonists; shares compounds with V1aR counter; CHO-V1R cells, Fluo-8 calcium fluorescence, agonist; activation, % at 3 µM; 20% of 180 active; AID 434964;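 active = average activation exceeds primary screen hit cutoff, cut at about 21% in these data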;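 note: peak over basal fluorescence ratio during a 100 s FLIPR read; 0% = DMSO only wells and 100% = 3 nM vasopressin wells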
OXTR ag counter – activates oxytocin receptor in V1a agonist counter-screen; 10% of 180 active; activation, % at 3 µM; CHO-OTR cells, Fluo-8 calcium fluorescence; AID 434969; shares compounds with V1aR counter;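 active = mean activation over three repeats above the cutoff from the earlier oxytocin receptor agonist screen, cut at about 20% in these data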;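 note: peak over minimum fluorescence ratio within a 100 second FLIPR read; 0% = DMSO only wells and 100% = oxytocin high control wells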
The depositor's hits bear a star; · = no result given.

SMILES | OXTR agonist | TRPML3 agonist | OXTR potentiate | V1aR counter | TRPN1 ag | V1aR agonist cf | OXTR ag counter
COc1cccc(C(=O)Oc2cc(N)n(S(=O)(=O)c3ccc(C)cc3)n2)c1OC | 7 | 1 | -17 | 28* | 1 | 8 | 8
COc1ccc(CNC(=O)COC(=O)CCOc2ccc(C)cc2)cc1OC | -2 | · | -5 | 1 | · | · | ·
O=C(O)c1cccnc1SC1CC(=O)N(CCc2ccccc2)C1=O (stereo not given) | 0 | 1 | -1 | 0 | -1 | · | ·
COc1cccc(N2CCN(c3ccc(S(=O)(=O)N4CCN(C)CC4)cc3[N+](=O)[O-])CC2)c1 | 15 | · | -8 | 21* | · | 7 | 6
COc1ccc(C(=O)O)cc1S(=O)(=O)N(CCc1ccccc1)Cc1ccccc1 | 10 | 1 | -8 | 25* | 2 | 2 | 2
COc1cc(/C=C2\SC(=O)N(CC(=O)Nc3ccccc3F)C2=O)cc(Cl)c1O | 17 | · | -15 | 22* | · | 67* | 60*
O=C(N/N=C/c1sc(=O)[nH]c1-[n+]1ccccc1)c1ccccc1[O-] | 1 | -1 | 1 | 1 | -1 | · | ·
N#CCCN(CCC#N)C(=O)C1c2ccccc2Oc2ccccc21 | 12 | · | -6 | 26* | · | 1 | 1
CCOc1ccc(NC(=O)COC(=O)Cc2ccsc2)cc1 | -1 | · | -4 | 1 | · | · | ·
O=C(COc1ccc(Br)cc1)Nc1ccc([N+](=O)[O-])cn1 | -2 | 0 | -1 | -1 | -2 | · | ·
Nc1c(C(=O)NCc2ccc3c(c2)OCO3)nnn1Cc1ccc(Br)cc1 | 16 | 8 | -9 | 37* | 15 | 15 | 23*
COc1ccc(/C=C/CN2CCC(CO)(Cc3ccccc3Cl)CC2)cc1 | 13 | 0 | -25 | 28* | 2 | 3 | 9
Cc1cc(Cl)c(S(=O)(=O)N2CCSCC2)cc1OCC(=O)NC1CCCCC1 | 12 | 2 | -9 | 7 | 12 | · | ·
CCSc1nnc(N2C(=O)C(O)=C(C(=O)c3ccco3)C2c2cccc(OC)c2)s1 (stereo not given) | 5 | · | -5 | 31* | · | 3 | 3
O=C(COc1ccccc1[N+](=O)[O-])N/N=C/c1ccc(O)c([N+](=O)[O-])c1 | 3 | 0 | -14 | 67* | 0 | 0 | -1
CC1(C)CC(NCCN2CCN(C3=CC(=C(C#N)C#N)CC(C)(C)C3)CC2)=CC(=C(C#N)C#N)C1 | -1 | 1 | -5 | -1 | 1 | · | ·
Nc1nc(-c2ccccn2)nc(N)c1Cc1ccc(Cl)cc1Cl | 15 | 2 | -11 | 22* | 3 | 7 | 4
O=C1c2ccccc2C(=O)N1CCC#Cc1ccc2cc(CCCO)oc(=O)c2c1 | 15 | · | -11 | 26* | · | 9 | 8
CCSc1ccc2c(c1)N(CCCN1CCN(C)CC1)c1ccccc1S2 | 9 | · | -5 | 3 | · | · | ·
COC(=O)c1ccccc1NC(=O)C(C)n1nc(C)c2c(C)n(-c3ccccc3)nc2c1=O (stereo not given) | 1 | · | -10 | 23* | · | 0 | -1
CCN(C[C@H]1N[C@@](CC)(C(=O)OC)[C@H]2C(=O)N(C)C(=O)[C@@H]12)C(=O)Nc1ccc(OC)cc1 | 0 | · | -5 | 1 | · | · | ·
O=C(COC(=O)c1cccnc1Cl)Nc1ccccc1OC(F)F | 1 | 2 | -2 | 6 | 1 | · | ·
CCOc1ccc(NC(=O)c2cccc(NC(=O)c3ccccc3)c2)cc1 | 1 | · | -18 | 50* | · | 2 | -1
O=C(CCCN=C1NS(=O)(=O)c2ccccc21)OCC(=O)c1ccc(Br)cc1 | 14 | · | -14 | 26* | · | 10 | 8
COc1ccc(/C=C(/NC(=O)c2ccccc2)C(=O)N2CCCCC2)cc1OC | 7 | · | -6 | 2 | · | · | ·
SMILES | OXTR agonist | TRPML3 agonist | OXTR potentiate | V1aR counter | TRPN1 ag | V1aR agonist cf | OXTR ag counter
CC1(C(=O)NC(=S)NNC(=O)c2ccncc2)CCCCC1 | 10 | 8 | -16 | 19 | 7 | · | ·
O=C(COC(=O)c1ccccc1NC(=O)c1ccccc1)c1cccc([N+](=O)[O-])c1 | -1 | 0 | 1 | -1 | -1 | · | ·
Cc1ccc(CNC(=O)c2cccnc2Sc2cccc(Cl)c2)cc1 | 19 | 3 | -17 | 16 | 10 | · | ·
O=C(Oc1ccc(-c2nnco2)cc1)c1ccc(Br)o1 | 1 | · | 1 | 1 | · | · | ·
O=C1C=C(c2ccc(Cl)c(C(F)(F)F)c2)C[C@@H](c2ccc(Cl)cc2)C1 | 1 | · | -7 | 1 | · | · | ·
O=C(NCc1ccco1)c1cccc2c1C(=O)c1ccc(N3CCC(Cc4ccccc4)CC3)cc1S2(=O)=O | 15 | · | -10 | 13 | · | · | ·
N#Cc1cccc(NC(=O)CSc2ccc3c4c(cccc24)C(=O)c2ccccc2-3)c1 | 14 | 3 | -11 | 41* | 3 | 107* | 84*
O=C(O)c1ccccc1C1=Nc2ccc(O)cc2Oc2cc(O)ccc21 | 17 | 2 | -7 | 23* | 5 | 27* | 20*
CC1(C)CC(=O)C(C(C2=C(O)CC(C)(C)CC2=O)c2ccc(Cl)c([N+](=O)[O-])c2)C(=O)C1 (stereo not given) | 8 | -1 | -6 | 48* | 0 | 16 | 10
CSc1nnc(N2C(=O)C(O)=C(C(=O)c3ccco3)C2c2cccc(Cl)c2)s1 (stereo not given) | 10 | · | -6 | 45* | · | 20 | 16
CC(=O)N1CCN(c2ccc(NC(=O)c3ccc(Cl)c([N+](=O)[O-])c3)cc2)CC1 | 1 | · | -11 | 8 | · | · | ·
O=C(N/N=C/c1sc(=O)[nH]c1-[n+]1ccc2ccccc2c1)c1ccccc1[O-] | 17 | · | -3 | 27* | · | 1 | 0
CSc1ccc(Cn2nnc(C(=O)NCc3ccccc3)c2N)cc1 | 36* | 11 | -26 | 36* | 19 | · | ·
CCOC(=O)CCN | 1 | · | -9 | 1 | · | · | ·
Cc1nn(Cc2c(Cl)cccc2Cl)c(C)c1NC(=O)c1cc(C(C)C)on1 | 3 | 0 | -7 | 27* | 0 | 1 | 14
CC(C)C(=O)N(Nc1nc2ccccc2s1)C(=O)C(C)C | -2 | 0 | -7 | 0 | 0 | · | ·
Oc1ccc(Cl)cc1C=Nc1ccc2c3c(cccc13)CC2 | 13 | 5 | -7 | 51* | 8 | 0 | -1
